ChEMBL document CHEMBL3779767, “Identification of potent and selective MTH1 inhibitors” (Bioorg Med Chem Lett, 2016)
≈ marks a conversion by molar mass, not a printed value. Calls of active or inactive are those of the source. The calls are words filed in the database; no cut-off is given here.

Experiments:
[1] = target: Proto-oncogene tyrosine-protein kinase Src (Homo sapiens) (UniProt P12931); test: Inhibition of partial length human SRC expressed in bacterial system at 1 uM
Summary of the method: (§1)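 Single-concentration screen across a panel of 97 kinases, with the test compound at 1 uM.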

[2] = target: Phosphatidylinositol 4-phosphate 3-kinase C2 domain-containing subunit beta (Homo sapiens) (UniProt O00750); test: Inhibition of partial length human PIK3C2beta expressed in mammalian system at 1 uM; summary of the method: as §1
[3] = target: MAP kinase-interacting serine/threonine-protein kinase 1 (Homo sapiens) (UniProt Q9BUB5); test: Inhibition of partial length human MKNK1 expressed in mammalian system at 1 uM; summary of the method: as §1
[4] = target: Activin receptor type-1B (Homo sapiens) (UniProt P36896); test: Inhibition of partial length human ACVR1B expressed in bacterial system at 1 uM
Summary of the method: (§2)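 Single-point screen within a 97-kinase profiling panel, with the test compound at 1 µM.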

HCT-116 = test: Antiproliferative activity against human HCT116 cells assessed as change in phenotypic response up to 50 uM; type: functional, cell-based
Liver microsome = test: Intrinsic clearance in human liver microsomes; type: ADME
[5] = target: Bone morphogenetic protein receptor type-2 (Homo sapiens) (UniProt Q13873); test: Inhibition of partial length human BMPR2 expressed in mammalian system at 1 uM; summary of the method: as §2
NCI-H358 [6] = test: Antiproliferative activity against human NCI-H358 cells assessed as change in phenotypic response measured after prolonged treatment; type: functional, cell-based
[7] = target: Serine/threonine-protein kinase PAK 4 (Homo sapiens) (UniProt O96013); test: Inhibition of partial length human PAK4 expressed in bacterial system at 1 uM; summary of the method: as §1
[8] = Cytotoxicity against human WI38 cells assessed as change in phenotypic response up to 50 uM; type: cell-based; conditions: wi-38
[9] = Cytotoxicity against human 293T cells assessed as change in phenotypic response up to 50 uM; type: cell-based; conditions: hek-293t
[10] = target: Insulin-like growth factor 1 receptor (Homo sapiens) (UniProt P08069); test: Inhibition of partial length human IGF1R expressed in bacterial system at 1 uM; summary of the method: as §2
SAOS-2 [11] = test: Antiproliferative activity against human Saos2 cells assessed as change in phenotypic response measured after prolonged treatment; type: functional, cell-based
[12] = target: Dual specificity tyrosine-phosphorylation-regulated kinase 1B (Homo sapiens) (UniProt Q9Y463); test: Inhibition of partial length human DYRK1B expressed in bacterial system at 1 uM; summary of the method: as §2
U2OS = test: Antiproliferative activity against human U2OS cells assessed as change in phenotypic response measured after prolonged treatment; type: functional, cell-based
[13] = target: Dual specificity mitogen-activated protein kinase kinase 1 (Homo sapiens) (UniProt Q02750); test: Inhibition of partial length human MEK1 expressed in mammalian system at 1 uM; summary of the method: as §2
Dual specificity mitogen-activated protein kinase kinase 1 (Homo sapiens), sequence (Q02750 whole entry): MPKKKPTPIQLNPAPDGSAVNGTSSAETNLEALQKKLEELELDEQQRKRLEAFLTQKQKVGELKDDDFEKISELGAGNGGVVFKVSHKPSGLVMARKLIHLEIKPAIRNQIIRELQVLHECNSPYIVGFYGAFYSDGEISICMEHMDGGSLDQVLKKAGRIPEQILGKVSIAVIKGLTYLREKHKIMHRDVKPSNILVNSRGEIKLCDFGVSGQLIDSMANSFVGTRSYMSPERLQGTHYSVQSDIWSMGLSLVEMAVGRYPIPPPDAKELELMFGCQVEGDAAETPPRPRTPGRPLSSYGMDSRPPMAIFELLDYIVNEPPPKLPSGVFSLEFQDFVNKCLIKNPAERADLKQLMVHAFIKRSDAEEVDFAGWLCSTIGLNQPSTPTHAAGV

[14] = target: Angiopoietin-1 receptor (Homo sapiens) (UniProt Q02763); test: Inhibition of partial length human TIE2 expressed in bacterial system at 1 uM; summary of the method: as §1
[15] = target: Receptor-type tyrosine-protein kinase FLT3 (Homo sapiens) (UniProt P36888); test: Inhibition of partial length human FLT3 expressed in bacterial system at 1 uM; summary of the method: as §2
NCI-H460 = test: Antiproliferative activity against human NCI-H460 cells assessed as change in phenotypic response measured after prolonged treatment; type: functional, cell-based
[16] = target: Cyclin-dependent kinase 2 (Homo sapiens) (UniProt P24941); test: Inhibition of partial length human CDK2 expressed in bacterial system at 1 uM; summary of the method: as §2
[17] = target: Serine/threonine-protein kinase DCLK1 (Homo sapiens) (UniProt O15075); test: Inhibition of partial length human DCAMKL1 expressed in mammalian system at 1 uM; summary of the method: as §2
Serine/threonine-protein kinase DCLK1 (Homo sapiens), sequence (O15075 whole entry): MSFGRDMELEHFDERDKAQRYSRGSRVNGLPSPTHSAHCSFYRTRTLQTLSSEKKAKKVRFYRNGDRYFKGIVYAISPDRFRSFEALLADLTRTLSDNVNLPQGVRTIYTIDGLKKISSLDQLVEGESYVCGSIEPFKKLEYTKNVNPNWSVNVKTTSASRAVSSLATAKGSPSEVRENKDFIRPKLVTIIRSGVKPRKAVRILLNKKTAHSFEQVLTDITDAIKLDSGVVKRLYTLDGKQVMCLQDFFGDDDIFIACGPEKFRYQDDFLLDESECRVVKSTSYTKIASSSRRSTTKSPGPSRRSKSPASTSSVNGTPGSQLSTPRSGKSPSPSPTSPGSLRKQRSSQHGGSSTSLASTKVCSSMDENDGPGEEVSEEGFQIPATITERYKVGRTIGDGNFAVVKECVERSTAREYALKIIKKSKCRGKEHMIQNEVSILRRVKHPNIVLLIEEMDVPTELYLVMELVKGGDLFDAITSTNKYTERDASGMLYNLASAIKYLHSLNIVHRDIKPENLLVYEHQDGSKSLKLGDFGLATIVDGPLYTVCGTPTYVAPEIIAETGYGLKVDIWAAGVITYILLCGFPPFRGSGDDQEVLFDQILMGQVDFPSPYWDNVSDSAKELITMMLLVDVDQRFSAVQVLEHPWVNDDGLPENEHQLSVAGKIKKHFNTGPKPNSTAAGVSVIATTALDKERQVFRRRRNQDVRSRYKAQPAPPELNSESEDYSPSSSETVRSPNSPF

HeLa = test: Antiproliferative activity against human HeLa cells assessed as change in phenotypic response measured after prolonged treatment; type: functional, cell-based
[18] = target: Focal adhesion kinase 1 (Homo sapiens) (UniProt Q05397); test: Inhibition of partial length human FAK expressed in bacterial system at 1 uM; summary of the method: as §2
[19] = target: Mitogen-activated protein kinase 8 (Homo sapiens) (UniProt P45983); test: Inhibition of partial length human JNK1 expressed in mammalian system at 1 uM; summary of the method: as §2
Mitogen-activated protein kinase 8 (Homo sapiens), sequence (P45983 whole entry): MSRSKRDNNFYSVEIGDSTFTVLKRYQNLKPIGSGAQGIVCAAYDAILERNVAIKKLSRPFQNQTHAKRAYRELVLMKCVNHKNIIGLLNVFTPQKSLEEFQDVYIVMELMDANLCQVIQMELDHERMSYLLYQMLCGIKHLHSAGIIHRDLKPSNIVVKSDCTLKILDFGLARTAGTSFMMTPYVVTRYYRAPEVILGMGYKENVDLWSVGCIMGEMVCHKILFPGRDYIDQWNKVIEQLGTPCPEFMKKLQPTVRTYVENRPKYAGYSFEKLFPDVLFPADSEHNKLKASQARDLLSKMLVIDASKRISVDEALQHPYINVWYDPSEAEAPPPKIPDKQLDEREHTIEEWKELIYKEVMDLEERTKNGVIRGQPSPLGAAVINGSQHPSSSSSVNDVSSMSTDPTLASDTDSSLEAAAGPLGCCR

[20] = target: Serine/threonine-protein kinase 32C (Homo sapiens) (UniProt Q86UX6); test: Inhibition of partial length human YANK3 expressed in bacterial system at 1 uM; summary of the method: as §1
[21] = target: Mitogen-activated protein kinase 10 (Homo sapiens) (UniProt P53779); test: Inhibition of partial length human JNK3 expressed in mammalian system at 1 uM; summary of the method: as §2
Mitogen-activated protein kinase 10 (Homo sapiens), sequence (P53779 whole entry): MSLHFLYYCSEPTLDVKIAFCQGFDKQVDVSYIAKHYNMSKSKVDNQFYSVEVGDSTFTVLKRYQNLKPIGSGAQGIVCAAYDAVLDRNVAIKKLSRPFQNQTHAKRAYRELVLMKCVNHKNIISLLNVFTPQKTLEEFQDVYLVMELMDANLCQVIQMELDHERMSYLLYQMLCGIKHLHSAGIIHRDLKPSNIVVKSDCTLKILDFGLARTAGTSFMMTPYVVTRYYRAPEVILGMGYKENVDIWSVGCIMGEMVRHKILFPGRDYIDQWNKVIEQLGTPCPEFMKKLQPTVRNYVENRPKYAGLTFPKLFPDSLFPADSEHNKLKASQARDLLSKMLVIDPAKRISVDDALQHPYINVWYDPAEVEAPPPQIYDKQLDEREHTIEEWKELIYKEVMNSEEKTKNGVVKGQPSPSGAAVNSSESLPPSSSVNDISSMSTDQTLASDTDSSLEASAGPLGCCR

[22] = target: Aurora kinase A (Homo sapiens) (UniProt O14965); test: Inhibition of partial length human Aurora A expressed in mammalian system at 1 uM; summary of the method: as §2
[23] = target: Mitogen-activated protein kinase 11 (Homo sapiens) (UniProt Q15759); test: Inhibition of partial length human p38beta expressed in bacterial system at 1 uM; summary of the method: as §1
[24] = target: Mitogen-activated protein kinase 14 (Homo sapiens) (UniProt Q16539); test: Inhibition of partial length human p38alpha expressed in bacterial system at 1 uM; summary of the method: as §1
[25] = tested on: Mast/stem cell growth factor receptor Kit (Homo sapiens), P10721 [V559D,T670I]; test: Inhibition of partial length human KIT V559D/T670I double mutant expressed in bacterial system at 1 uM
Mast/stem cell growth factor receptor Kit (Homo sapiens), P10721 [V559D,T670I], sequence (P10721 whole entry V559D/T670I): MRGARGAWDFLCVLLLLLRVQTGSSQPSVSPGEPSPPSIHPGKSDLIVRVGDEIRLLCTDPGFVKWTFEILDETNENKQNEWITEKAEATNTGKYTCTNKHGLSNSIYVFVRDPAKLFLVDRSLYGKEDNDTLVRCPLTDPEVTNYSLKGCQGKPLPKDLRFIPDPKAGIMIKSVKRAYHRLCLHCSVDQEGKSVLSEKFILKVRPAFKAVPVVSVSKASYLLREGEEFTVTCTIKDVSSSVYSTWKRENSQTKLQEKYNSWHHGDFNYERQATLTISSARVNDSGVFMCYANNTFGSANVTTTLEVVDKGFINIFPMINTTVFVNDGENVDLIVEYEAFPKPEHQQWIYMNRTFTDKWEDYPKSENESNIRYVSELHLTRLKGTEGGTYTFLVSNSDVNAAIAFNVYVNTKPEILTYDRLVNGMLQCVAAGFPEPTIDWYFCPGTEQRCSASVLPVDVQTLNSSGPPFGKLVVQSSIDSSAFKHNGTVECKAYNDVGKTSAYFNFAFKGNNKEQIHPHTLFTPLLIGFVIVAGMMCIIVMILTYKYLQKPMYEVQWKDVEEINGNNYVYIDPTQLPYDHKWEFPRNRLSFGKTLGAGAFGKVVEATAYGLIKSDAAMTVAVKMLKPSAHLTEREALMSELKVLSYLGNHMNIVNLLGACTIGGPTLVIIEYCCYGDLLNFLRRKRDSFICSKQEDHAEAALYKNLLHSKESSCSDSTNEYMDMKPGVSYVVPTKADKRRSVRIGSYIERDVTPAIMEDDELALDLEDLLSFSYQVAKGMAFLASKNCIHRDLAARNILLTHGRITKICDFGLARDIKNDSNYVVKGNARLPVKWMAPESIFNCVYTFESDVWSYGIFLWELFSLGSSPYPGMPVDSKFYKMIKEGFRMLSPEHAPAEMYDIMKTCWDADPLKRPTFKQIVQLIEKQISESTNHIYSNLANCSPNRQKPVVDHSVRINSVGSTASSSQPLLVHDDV
Summary of the method: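 Single-concentration screen at 1 µM test concentration, run as part of a commercial binding/activity profiling panel covering 97 kinases.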

[26] = target: Tyrosine-protein kinase JAK3 (Homo sapiens) (UniProt P52333); test: Inhibition of partial length human JAK3 JH1 catalytic domain expressed in mammalian system at 1 uM; summary of the method: as §2
Tyrosine-protein kinase JAK3 (Homo sapiens), sequence (P52333 whole entry, the tested form may be a part): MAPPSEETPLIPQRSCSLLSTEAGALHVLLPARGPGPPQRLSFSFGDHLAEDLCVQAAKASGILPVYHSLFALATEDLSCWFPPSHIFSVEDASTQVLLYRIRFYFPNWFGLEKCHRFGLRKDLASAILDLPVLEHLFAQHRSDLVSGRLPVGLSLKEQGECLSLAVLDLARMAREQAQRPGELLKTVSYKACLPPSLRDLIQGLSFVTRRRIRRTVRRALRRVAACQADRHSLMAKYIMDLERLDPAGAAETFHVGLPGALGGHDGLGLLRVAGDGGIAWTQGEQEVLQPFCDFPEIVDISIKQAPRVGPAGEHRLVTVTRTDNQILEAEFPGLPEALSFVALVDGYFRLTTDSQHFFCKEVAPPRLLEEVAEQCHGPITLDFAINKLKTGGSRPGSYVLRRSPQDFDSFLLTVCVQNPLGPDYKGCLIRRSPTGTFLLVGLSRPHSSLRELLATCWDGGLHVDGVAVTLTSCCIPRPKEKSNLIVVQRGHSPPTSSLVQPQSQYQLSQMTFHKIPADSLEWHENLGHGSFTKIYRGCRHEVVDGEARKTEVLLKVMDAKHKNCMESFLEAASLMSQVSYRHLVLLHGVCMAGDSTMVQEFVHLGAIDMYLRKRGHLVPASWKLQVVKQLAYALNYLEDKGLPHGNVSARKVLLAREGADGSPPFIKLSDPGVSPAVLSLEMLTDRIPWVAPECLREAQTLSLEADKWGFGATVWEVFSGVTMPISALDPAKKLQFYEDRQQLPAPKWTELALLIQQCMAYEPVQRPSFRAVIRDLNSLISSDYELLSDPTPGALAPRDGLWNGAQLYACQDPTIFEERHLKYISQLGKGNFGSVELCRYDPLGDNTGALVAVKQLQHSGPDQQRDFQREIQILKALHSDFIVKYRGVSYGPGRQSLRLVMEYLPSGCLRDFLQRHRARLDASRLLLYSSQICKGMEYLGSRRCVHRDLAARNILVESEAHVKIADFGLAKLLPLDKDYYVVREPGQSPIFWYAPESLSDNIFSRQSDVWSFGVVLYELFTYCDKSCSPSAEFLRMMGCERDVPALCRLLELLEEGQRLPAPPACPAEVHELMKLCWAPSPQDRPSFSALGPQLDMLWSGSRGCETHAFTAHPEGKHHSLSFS

[27] = target: Receptor tyrosine-protein kinase erbB-4 (Homo sapiens) (UniProt Q15303); test: Inhibition of partial length human ERBB4 expressed in bacterial system at 1 uM; summary of the method: as §2
NCI-H358 [28] = test: Antiproliferative activity against human NCI-H358 cells assessed as change in phenotypic response up to 50 uM; type: functional, cell-based
[29] = Solubility of the compound in PBS at pH 7; type: physicochemical
Summary of the method: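 Aqueous solubility was determined in sodium phosphate buffer at pH 7.0.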

HMEC = test: Cytotoxicity against human HMEC cells assessed as change in phenotypic response up to 50 uM; type: cell-based
[30] = target: ALK tyrosine kinase receptor (Homo sapiens) (UniProt Q9UM73); test: Inhibition of partial length human ALK expressed in mammalian system at 1 uM; summary of the method: as §2
SAOS-2 [31] = test: Antiproliferative activity against human Saos2 cells assessed as change in phenotypic response up to 50 uM; type: functional, cell-based
[32] = target: MAP kinase-activated protein kinase 2 (Homo sapiens) (UniProt P49137); test: Inhibition of partial length human MAPKAPK2 expressed in bacterial system at 1 uM; summary of the method: as §2
MAP kinase-activated protein kinase 2 (Homo sapiens), sequence (P49137 whole entry, looked up): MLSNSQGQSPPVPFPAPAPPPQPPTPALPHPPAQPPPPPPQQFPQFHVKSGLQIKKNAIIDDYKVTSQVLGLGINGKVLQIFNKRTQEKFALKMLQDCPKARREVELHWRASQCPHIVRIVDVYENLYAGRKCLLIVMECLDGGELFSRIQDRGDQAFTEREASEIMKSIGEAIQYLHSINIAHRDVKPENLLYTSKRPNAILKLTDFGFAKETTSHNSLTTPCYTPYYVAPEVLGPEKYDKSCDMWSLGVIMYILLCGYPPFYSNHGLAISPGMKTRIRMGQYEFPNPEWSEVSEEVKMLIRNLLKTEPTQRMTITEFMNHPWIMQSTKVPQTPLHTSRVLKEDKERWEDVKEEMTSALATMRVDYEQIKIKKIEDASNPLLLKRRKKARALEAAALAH

[33] = target: Serine/threonine-protein kinase STK11 (Homo sapiens) (UniProt Q15831); test: Inhibition of partial length human LKB1 expressed in bacterial system at 1 uM; summary of the method: as §2
[34] = target: Mitogen-activated protein kinase 3 (Homo sapiens) (UniProt P27361); test: Inhibition of partial length human ERK1 expressed in bacterial system at 1 uM; summary of the method: as §2
Mitogen-activated protein kinase 3 (Homo sapiens), sequence (P27361 whole entry): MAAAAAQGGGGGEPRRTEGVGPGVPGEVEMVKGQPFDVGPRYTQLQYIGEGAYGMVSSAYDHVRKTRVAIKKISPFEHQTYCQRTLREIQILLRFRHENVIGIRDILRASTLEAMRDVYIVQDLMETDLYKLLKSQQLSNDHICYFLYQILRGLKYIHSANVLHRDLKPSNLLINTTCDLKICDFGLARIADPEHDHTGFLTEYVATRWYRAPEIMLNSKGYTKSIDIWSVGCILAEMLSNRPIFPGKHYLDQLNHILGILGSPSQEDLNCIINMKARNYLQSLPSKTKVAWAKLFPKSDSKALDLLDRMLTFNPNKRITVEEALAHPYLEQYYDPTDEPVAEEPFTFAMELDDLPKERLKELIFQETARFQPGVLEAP

[35] = target: Serine/threonine-protein kinase RIO2 (Homo sapiens) (UniProt Q9BVS4); test: Inhibition of partial length human RIOK2 expressed in mammalian system at 1 uM; summary of the method: as §1
[36] = Cytotoxicity against human WI38 cells assessed as change in phenotypic response measured after prolonged treatment; type: cell-based; conditions: wi-38

Cc1cnc(N)nc1OCC(C)(C)CO
inhibition [1]: inactive | inhibition [2]: inactive | inhibition [3]: inactive | inhibition [4]: inactive | Activity (HCT-116): inactive | CLH (Liver microsome): 7.5 µL/min/mg | inhibition [5]: inactive | Activity (NCI-H358 [6]): inactive | inhibition [7]: inactive | Activity [8]: Non-toxic | Activity [9]: Non-toxic | inhibition [10]: inactive | Activity (SAOS-2 [11]): inactive | inhibition [12]: inactive | Activity (U2OS): inactive | inhibition [13]: inactive | inhibition [14]: inactive | inhibition [15]: inactive | Activity (NCI-H460): inactive | inhibition [16]: inactive | inhibition [17]: inactive | Activity (HeLa): inactive | inhibition [18]: inactive | inhibition [19]: inactive | inhibition [20]: inactive | inhibition [21]: inactive | inhibition [22]: inactive | inhibition [23]: inactive | inhibition [24]: inactive | inhibition [25]: inactive | inhibition [26]: inactive | inhibition [27]: inactive | Activity (NCI-H358 [28]): inactive | solubility [29]: 75.6 µM (≈ 16 µg/mL) | Activity (HMEC): Non-toxic | inhibition [30]: inactive | Activity (SAOS-2 [31]): inactive | inhibition [32]: inactive | inhibition [33]: inactive | inhibition [34]: inactive | inhibition [35]: inactive | Activity [36]: Non-toxic
